Measured values published in ChEMBL document CHEMBL1127414 (J Med Chem, 1994).

What was measured:
[1] = system: HepG2; test: Concentration required to inhibit cholesterol synthesis in Hep G2 cells relative to control (IC50 of L-694,599); type: functional, Homo sapiens
How it was run: (§1)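 Hep G2 cells held 2 days in lipoprotein-depleted FBS to stimulate sterol synthesis, then given inhibitor in serum-free medium for 2 h. 15 μCi [5-3H]mevalonate (0.2 mCi/mmol) added for 1 h. Cells washed and saponified, and radioactivity counted by scintillation.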

[2] = system: Mus musculus; test: Ability to inhibit the incorporation of [5-3H]-mevalonolactone into cholesterol by in vivo mouse assay by peroral administration at a dose of 24 mg/kg; type: functional; conditions: route oral
How it was run: (§2)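 Female Swiss Webster mice (~25 g), six per group, dosed po by gavage with inhibitor suspended in 5% emulphor. 30 min later, 0.5 μCi/mouse [5-3H]mevalonolactone in saline given sc. Livers removed 30 min after that and saponified in KOH/EtOH overnight at 55 °C, then petroleum-ether extracted. Nonsaponifiable dpm counted. Compounds first tested at a single dose (typically 12 or 24 mg/kg).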

[3] = target: T1, Squalene synthase (Rattus norvegicus, UniProt Q02769); test: Tested for inhibition against squalene synthase enzyme in rat liver
T1 sequence (Q02769 whole entry): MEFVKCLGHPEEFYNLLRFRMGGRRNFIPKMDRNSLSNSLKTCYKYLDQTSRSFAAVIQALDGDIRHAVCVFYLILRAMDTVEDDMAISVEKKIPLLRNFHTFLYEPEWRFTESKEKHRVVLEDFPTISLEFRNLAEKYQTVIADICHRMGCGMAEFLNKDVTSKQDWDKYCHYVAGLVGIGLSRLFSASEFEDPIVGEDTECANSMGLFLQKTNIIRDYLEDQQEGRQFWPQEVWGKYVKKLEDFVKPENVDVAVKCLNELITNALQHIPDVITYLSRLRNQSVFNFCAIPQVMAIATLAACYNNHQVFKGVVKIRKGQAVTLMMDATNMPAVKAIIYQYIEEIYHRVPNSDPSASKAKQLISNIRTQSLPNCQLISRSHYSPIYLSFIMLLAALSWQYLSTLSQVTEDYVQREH

[4] = system: HepG2; test: Concentration required to inhibit cholesterol synthesis in Hep G2 cells; type: functional, cell-based; conditions: Homo sapiens; how it was run: as §1
[5] = target: T2, Squalene synthase (Rattus norvegicus) (UniProt Q02769); test: Concentration required to inhibit rat liver squalene synthase enzyme relative to control (L-694,599)
T2 sequence (whole entry): T1 sequence (Q02769 whole entry)
How it was run: (§3)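 Enzyme from rat liver. […] Inhibitors added in DMSO (0.3% final) as 3-fold serial dilutions, usually up to 30 ng/mL (about 40 nM). IC50 read from % inhibition vs log concentration.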

[6] = target: T2, Squalene synthase (Rattus norvegicus); test: concentration required to inhibit rat liver squalene synthase enzyme relative to control (L-694,599); how it was run: as §3
[7] = target: T3, Squalene synthase (Mus musculus) (UniProt P53798); test: Tested for the effective dose required for the incorporation of [5-3H]-mevalonolactone into cholesterol by in vivo mouse assay by peroral administration; type: functional, organism-based; how it was run: as §2
T3 sequence (whole entry): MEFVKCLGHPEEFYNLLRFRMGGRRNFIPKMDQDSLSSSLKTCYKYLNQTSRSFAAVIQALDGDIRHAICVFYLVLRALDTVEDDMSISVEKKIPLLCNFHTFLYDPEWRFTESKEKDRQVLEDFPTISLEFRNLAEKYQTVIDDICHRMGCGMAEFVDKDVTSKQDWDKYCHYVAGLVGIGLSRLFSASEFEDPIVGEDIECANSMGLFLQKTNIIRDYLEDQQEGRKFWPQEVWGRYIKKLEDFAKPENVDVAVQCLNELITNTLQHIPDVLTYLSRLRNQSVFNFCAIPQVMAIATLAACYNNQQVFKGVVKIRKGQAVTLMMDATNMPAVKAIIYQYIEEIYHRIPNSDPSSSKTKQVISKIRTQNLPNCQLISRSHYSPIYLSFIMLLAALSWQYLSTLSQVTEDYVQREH

Row | IC50 [3] | IC50 [4] | Relative activity [5] | Relative activity [6] | ED50 [7] | Compound | Relative activity [1] | inhibition in vivo at 24 mg/kg [2]
1 | 0.13 nM | 2000 nM | 1.08 | – | – | C=C(CCC12OC(C(=O)O)C(O)(C(=O)O)C(C(=O)O)(O1)[C@H](OC(=O)CCCCCCCCCCOc1ccccc1)[C@H]2O)[C@@H](OC(C)=O)[C@H](C)Cc1ccccc1 (stereo partly specified) | 3.4 | 11%
2 | 0.52 nM | 2500 nM | 0.27 | – | – | C=C(CCC12OC(C(=O)O)C(O)(C(=O)O)C(C(=O)O)(O1)[C@H](OC(=O)CCCCCCCCCCCCCCC)[C@H]2O)[C@@H](OC(C)=O)[C@H](C)Cc1ccccc1 (stereo partly specified) | 2.2 | –
3 | 0.42 nM | – | – | 0.69 | – | C=C(CCC12OC(C(=O)O)C(O)(C(=O)O)C(C(=O)O)(O1)[C@H](OC(=O)/C=C/[C@@H](C)C[C@@H](C)CC)[C@H]2O)[C@@H](OC(=O)CC)[C@H](C)Cc1ccccc1 (stereo partly specified) | – | -4%
4 | 0.19 nM | 7500 nM | 0.74 | – | – | C=C(CCC12OC(C(=O)O)C(O)(C(=O)O)C(C(=O)O)(O1)[C@H](OC(=O)CC[C@@H](C)C[C@@H](C)CC)[C@H]2O)[C@@H](OC(C)=O)[C@H](C)Cc1ccccc1 (stereo partly specified) | 0.8 | –
5 | 0.81 nM | – | – | 0.16 | – | C=C(CCC12OC(C(=O)O)C(OCCCCCCCCOc3ccccc3)(C(=O)O)C(C(=O)O)(O1)[C@H](O)[C@H]2O)[C@@H](OC(C)=O)[C@H](C)Cc1ccccc1 (stereo partly specified) | – | –
6 | 0.17 nM | 8800 nM | 1.29 | – | – | C=C(CCC12OC(C(=O)O)C(O)(C(=O)O)C(C(=O)O)(O1)[C@H](OC(=O)NCCCCCCCCCCCC)[C@H]2O)[C@@H](OC(C)=O)[C@H](C)Cc1ccccc1 (stereo partly specified) | 1.02 | 0%
7 | 8.2 nM | – | – | 0.02 | – | C=C(CCC12OC(C(=O)O)C(OCCCCCCCCOc3ccccc3)(C(=O)O)C(C(=O)O)(O1)[C@H](OCCCCCCCCOc1ccccc1)[C@H]2O)[C@@H](OC(C)=O)[C@H](C)Cc1ccccc1 (stereo partly specified) | – | –
8 | 1.1 nM | – | – | 0.11 | – | C=C(CCC12OC(C(=O)O)C(OCCCCCCCCCCCOc3ccccc3)(C(=O)O)C(C(=O)O)(O1)[C@H](O)[C@H]2O)[C@@H](OC(C)=O)[C@H](C)Cc1ccccc1 (stereo partly specified) | – | –
9 | – | – | – | – | > 24 mg/kg | C=C(CCC12OC(C(=O)O)C(O)(C(=O)O)C(C(=O)O)(O1)[C@H](O)[C@H]2O)[C@@H](OC(C)=O)[C@H](C)Cc1ccccc1 (stereo partly specified) | – | 34%
10 | 3.4 nM | – | – | 0.06 | 14 mg/kg | C=C(CCC12OC(C(=O)O)C(O)(C(=O)O)C(C(=O)O)(O1)[C@H](OC(=O)SC(C)C)[C@H]2O)[C@@H](OC(C)=O)[C@H](C)Cc1ccccc1 (stereo partly specified) | – | –
11 | 0.24 nM | – | – | 1.67 | – | C=C(CCC12OC(C(=O)O)C(O)(C(=O)O)C(C(=O)O)(O1)[C@H](OC(=O)/C=C/[C@@H](C)C[C@@H](C)CC)[C@H]2O)C[C@H](C)Cc1ccccc1 (stereo partly specified) | – | –
12 | 17 nM | – | – | 0.02 | – | C=C(CCC12OC(C(=O)O)C(OCCCCCCCCCCCC)(C(=O)O)C(C(=O)O)(O1)[C@H](OCCCCCCCCCCCC)[C@H]2O)[C@@H](OC(C)=O)[C@H](C)Cc1ccccc1 (stereo partly specified) | – | –
13 | 0.8 nM | – | 0.46 | – | > 24 mg/kg | C=C(CCC12OC(C(=O)O)C(O)(C(=O)O)C(C(=O)O)(O1)[C@H](OC(=O)NCC13CC4CC(CC(C4)C1)C3)[C@H]2O)[C@@H](OC(C)=O)[C@H](C)Cc1ccccc1 (stereo partly specified) | – | -5%
14 | 0.75 nM | – | – | 0.17 | – | C=C(CCC12OC(C(=O)O)C(OCCCCCCCCCCCCCC)(C(=O)O)C(C(=O)O)(O1)[C@H](O)[C@H]2O)[C@@H](OC(C)=O)[C@H](C)Cc1ccccc1 (stereo partly specified) | – | –
15 | 0.2 nM | 900 nM | 1.1 | – | – | C=C(CCC12OC(C(=O)O)C(O)(C(=O)O)C(C(=O)O)(O1)[C@H](OC(=O)CCCCCCCCCCCCC)[C@H]2O)[C@@H](OC(C)=O)[C@H](C)Cc1ccccc1 (stereo partly specified) | 6.11 | –
